Data set [1] has as its system HepG2. Kind of data set: Cytotoxicity against human HepG2 cells assessed as reduction in cell viability incubated for 24 hrs by MTT assay. Type of data set: functional, cell-based. The following applies: HepG2, 24 h. In short, it runs like this:
(§1)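 Cells seeded at 1 × 10⁴/well in DMEM with 10% FBS and left overnight, then given compound (DMSO stock diluted in DMEM) for 24 h at 37 °C. MTT added for 4 h, formazan dissolved in DMSO, absorbance read at 492 nm. Viability taken as OD treated/OD DMEM × 100%; IC50 from three independent experiments, mean SD.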
For orientation: Tetrazolium assays rely on reduction of a dye to a coloured formazan, in cell work by metabolically active cells.

The test system of data set [2] is BV-2. Kind of data set: Cytotoxicity against mouse BV-2 cells assessed as survival rate at 100 uM incubated for 24 hrs by MTT assay. Type of data set: functional. Summed up: as §1
Data set [3] concerns PC-12. As to the kind of experiment: Cytotoxicity against rat PC-12 cells assessed as reduction in cell viability incubated for 24 hrs by MTT assay. The format is functional, cell-based. Particulars: PC-12, 24 h. Summed up:
as §1

For data set [4], the system named is SH-SY5Y. As to the kind of experiment: Cytotoxicity against human SH-SY5Y cells assessed as reduction in cell viability incubated for 24 hrs by MTT assay. The format is functional, cell-based. Summed up:
as §1

Data set [5] deals with L02. Kind of data set: Cytotoxicity against human L02 cells assessed as survival rate at 100 uM incubated for 24 hrs by MTT assay. Type of data set: functional. Summed up:
as §1

Data set [6] addresses Cholinesterase (Homo sapiens, UniProt P06276). Kind of data set: Inhibition of human serum BChE using butyrylthiocholine iodide as substrate preincubated for 20 mins followed by substrate addition and measured after 2 mins by DTNB-reagent based Ellman's method. Summed up: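 hBChE at 0.015 units/mL with DTNB in phosphate buffer pH 8.0, preincubated 20 min at room temperature with at least six concentrations (10⁻⁴−10⁻⁹). Butyrylthiocholine iodide (0.075 M solution) added; A412 read after 2 min at 25 °C. IC50 from % activity vs log concentration; triplicates in at least three runs.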
In general terms: DTNB colorimetry detects thiols as they appear.

In data set [7] the test system is PC-12. As to the kind of experiment: Cytotoxicity against rat PC-12 cells assessed as survival rate at 2.5 uM incubated for 24 hrs by MTT assay. The format is functional. In short, it runs like this: as §1
Data set [8] addresses Cholinesterase (Equus caballus, UniProt P81908). Kind of data set: Inhibition of equine serum BChE using butyrylthiocholine iodide as substrate preincubated for 5 mins followed by substrate addition and measured after 2 mins by DTNB-reagent based Ellman's method.
For data set [9], the system named is SH-SY5Y. Kind of data set: Cytotoxicity against human SH-SY5Y cells assessed as survival rate at 2.5 uM incubated for 24 hrs by MTT assay. Type of data set: functional. Summed up: as §1
Data set [10] has as its system Mus musculus. As to the kind of experiment: Anti-alzheimer activity in amyloid beta(1 to 42)-induced ICR mouse model of cognitive impairment assessed as reduction in escape latency time at 15 mg/kg, ig administered at days 2 to 14 by Morris water maze test. Type of data set: functional. Summed up:
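Mouse model by icv oligomerized Aβ1-42 (10 μg/mouse, aggregated 24 h at 37 °C in saline) on day 1; 15 mg/kg ig on days 2−14, n = 8. Morris water maze training on days 9−13, probe trial day 14, escape latency and track recorded. Mean SD.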

Data set [11] can be described thus: Toxicity in ICR mouse assessed as increase in body weight administered for 14 days and measured daily. Particulars: in vivo, 15 mg/kg, 336 h.
The nature of data set [12]: Hepatotoxicity in ICR mouse assessed as change in aspartate aminotransferase activity at 1 g/kg, ig administered daily for 14 days measured upto 36 hrs post-administration. Particulars: in vivo, po, 1000 mg/kg, 336 h, time 14 day. Type of data set: toxicity. In short, it runs like this: (§2)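 Heparinized serum from ICR mice taken at 8, 22 and 36 h after oral compound or saline control; AST and ALT activities measured.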

The nature of data set [13]: Acute toxicity in ICR mouse assessed as animal death at […]. The following applies: in vivo, po, 1000 mg/kg, 336 h.
In data set [14] the test system is SH-SY5Y. Kind of data set: Neuroprotective activity against H2O2-induced cytotoxicity in human SH-SY5Y cells pretreated for 2 hrs followed by H2O2 stimulation and measured after 24 hrs by MTT assay. The following applies: dose 2.5-10 µM, time 26.0 hrs. Type of data set: functional, cell-based. Summed up:
(§3)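 SH-SY5Y cells seeded at 5000 per well and grown 24 h. Pretreated 2 h with compound (2.5 or 10 μM, diluted in DMEM from 10⁻¹ M DMSO stock), then H₂O₂ 200 μM, glutamate 20 mM or aggregated Aβ1-42 15 μM for 24 h. MTT added for 4 h, formazan dissolved in DMSO, absorbance read at 492 nm. Viability relative to untreated control; mean ± SEM, n = 3.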

The subject of data set [15] is SH-SY5Y. As to the kind of experiment: Neuroprotective activity against amyloid beta (1 to 42)-induced cytotoxicity in human SH-SY5Y cells at 10 uM pretreated for 2 hrs followed by amyloid beta (1 to 42) stimulation and measured after 24 hrs by MTT assay. The following applies: time 26.0 hrs. The format is functional, cell-based. In short, it runs like this:
as §3

Data set [16] can be described thus: Hepatotoxicity in ICR mouse assessed as morphological changes in liver at 1 g/kg, ig administered daily for 14 days analysed after 22 hrs post-administration by hematoxylin and eosin staining based analysis. Type of data set: toxicity, tissue-based. The following applies: in vivo, po, 1000 mg/kg, 336 h, time 14 day. Summed up:
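Liver from male mice taken 22 h after compound or vehicle; hematoxylin−eosin staining, viewed at ×100.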

Data set [17] in a line: Effective permeability of the compound in pH 7.4 PBS/EtOH (70:30) at 100 ug/ml incubated for 18 hrs by PAMPA-BBB assay. The following applies: dose 100 µg/ml, read-out: Peff. Type of data set: ADME. Summed up:
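PAMPA-BBB with porcine brain lipid in dodecane (20 mg/mL) on PVDF filter. Donor holds compound at 100 μg/mL final (from 5 mg/mL DMSO stock) in PBS pH 7.4/EtOH 70:30; acceptor holds the same buffer. Incubated 18 h at 25 °C; donor and acceptor concentrations by UV at five wavelengths. Four wells, at least three runs, nine permeability standards; mean ± SD.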

The subject of data set [18] is Mus musculus. As to the kind of experiment: Antialzheimer activity in ICR mouse assessed as reduction in scopolamine-induced cognitive impairment at 30 mg/kg, ig administered for 10 consecutive days by Morris water maze test. The format is functional, organism-based. The following applies: time 10.0 day. In short, it runs like this:
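Male ICR mice (8−10 weeks, 18−20 g), n = 8 per group. Compound at 15 or 30 mg/kg intragastric in DMSO/saline (10:90), given 30 min before scopolamine 3 mg/kg i.p., for 10 consecutive days; tacrine 15 mg/kg as reference. Morris water maze: 5 days of training, probe trial on day 6 with platform removed. Escape latency and trajectory recorded; mean ± SD.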

A short description of data set [19]: Metabolic stability in human liver microsomes assessed as intrinsic clearance at 1 uM measured upto 45 mins in presence of NADPH by LC/MS/MS analysis. Type of data set: ADME, Microsome. The following applies: read-out: CLH. In short, it runs like this: (§4)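 Human liver microsomes 0.5 mg/mL, compound 1 μM final, NADPH 2 mM, at 37 °C. Reactions stopped at 0, 5, 15, 30 and 45 min with acetonitrile containing imipramine internal standard. LC/MS/MS quantitation relative to 0 min; initial rates used for t1/2 and intrinsic clearance; ketanserin as assay control. Mean of two independent experiments.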
On the technique in general: Liver microsomes are vesicles of endoplasmic reticulum, rich in cytochrome P450 enzymes.

Data set [20] has as its system SH-SY5Y. Kind of data set: Cytotoxicity against human SH-SY5Y cells assessed as survival rate at 100 uM incubated for 24 hrs by MTT assay. Type of data set: functional. Summed up:
as §1

The subject of data set [21] is BV-2. Kind of data set: Anti-inflammatory activity against mouse BV-2 cells assessed as blocked of LPS-induced increased ROS production by measuring green fluorescence preincubated for 1 hr by DCFH-DA staining based fluorescence microscopy. Type of data set: functional, cell-based. Summed up: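 BV2 cells seeded at 1 × 10⁴ per well and grown 24 h at 37 °C. Compounds at various concentrations for 1 h, then LPS 2.5 μg/mL for 24 h. Washed in PBS, loaded with DCFH-DA 5 μM (final) for 30 min, washed three times. Intracellular ROS taken as green fluorescence intensity by inverted fluorescence microscopy, exposure fixed at 10.2 ms.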

Data set [22] deals with Mus musculus. As to the kind of experiment: Anti-alzheimer activity in amyloid beta(1 to 42)-induced ICR mouse model of cognitive impairment assessed as enhanced alternation performance by measuring total number of arm entries at 15 mg/kg, ig administered at days 2 to 14 and measured on day 15 by Y-maze test. The format is functional. Summed up:
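Oligomerized Aβ1-42 (10 μg per mouse, icv) given on day 1; saline icv for sham. Dosing 15 mg/kg ig on days 2−14 (donepezil as positive control), n = 8. Spontaneous alternation read on day 15 in a three-arm grey PVC Y maze, arms at 120°. Mean SD.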

Data set [23] can be described thus: Metabolic stability in human liver microsomes assessed as half life at 1 uM measured upto 45 mins in presence of NADPH by LC/MS/MS analysis. The format is ADME, Microsome. In short, it runs like this: as §4
For data set [24], the system named is SH-SY5Y. As to the kind of experiment: Neuroprotective activity against amyloid beta (1 to 42)-induced cytotoxicity in human SH-SY5Y cells at 2.5 uM pretreated for 2 hrs followed by amyloid beta (1 to 42) stimulation and measured after 24 hrs by MTT assay. The format is functional, cell-based. The following applies: time 26.0 hrs. In short, it runs like this: as §3

For data set [25], the system named is PC-12. As to the kind of experiment: Cytotoxicity against rat PC-12 cells assessed as survival rate at 10 uM incubated for 24 hrs by MTT assay. The format is functional. Summed up:
as §1

Data set [26] deals with HepG2. Kind of data set: Cytotoxicity against human HepG2 cells assessed as survival rate at 100 uM incubated for 24 hrs by MTT assay. The format is functional. Summed up: as §1
A short description of data set [27]: Hepatotoxicity in ICR mouse assessed as change in alanine aminotransferase activity at 1 g/kg, ig administered daily for 14 days measured upto 36 hrs post-administration. The following applies: in vivo, po, 1000 mg/kg, 336 h, time 14 day. The format is toxicity. In short, it runs like this:
as §2

Data set [28] has as its system Mus musculus. As to the kind of experiment: Anti-alzheimer activity in amyloid beta(1 to 42)-induced ICR mouse model of cognitive impairment assessed as simplification of trajectories at 15 mg/kg, ig administered at days 2 to 14 by Morris water maze test. Type of data set: functional, organism-based. Summed up:
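ICR mice, n = 8 per group. Aggregated Aβ1-42 (5 mM DMSO stock incubated 24 h at 37 °C in saline at 2 mg/mL) given 10 μg per mouse icv on day 1; saline icv for sham. Compound 15 mg/kg intragastric on days 2−14; donepezil reference. Morris water maze training days 9−13, probe trial day 14; tracks recorded; mean ± SD.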

Data set [29] deals with SH-SY5Y. Kind of data set: Neuroprotective activity against glutamate-induced cytotoxicity in human SH-SY5Y cells at 10 uM pretreated for 2 hrs followed by glutamate stimulation and measured after 24 hrs by MTT assay. Type of data set: functional, cell-based. The following applies: time 26.0 hrs. In short, it runs like this: as §3
Data set [30] in a line: Acute toxicity in ICR mouse assessed as abnormal behaviour at 1 g/kg, ig administered […]. The following applies: in vivo, po, 1000 mg/kg. Summed up: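 Single dose of 1 g/kg given intragastrically on day 1 to overnight-fasted mice (15−18 g), suspended in 5% DMSO, 40% PEG 400, 55% saline. Male and female groups (n = 9), with vehicle controls. Death, daily behaviour and body mass followed over the next 2 weeks.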

Active and inactive are the calls of the source. The rule behind the calls is not given here.

One may read the IC50 as the concentration that inhibits the measured activity by half. Broadly, the half-life is how long it takes for the measured level to halve.

Chain of Cholinesterase (Equus caballus, UniProt P81908) (P81908 whole entry): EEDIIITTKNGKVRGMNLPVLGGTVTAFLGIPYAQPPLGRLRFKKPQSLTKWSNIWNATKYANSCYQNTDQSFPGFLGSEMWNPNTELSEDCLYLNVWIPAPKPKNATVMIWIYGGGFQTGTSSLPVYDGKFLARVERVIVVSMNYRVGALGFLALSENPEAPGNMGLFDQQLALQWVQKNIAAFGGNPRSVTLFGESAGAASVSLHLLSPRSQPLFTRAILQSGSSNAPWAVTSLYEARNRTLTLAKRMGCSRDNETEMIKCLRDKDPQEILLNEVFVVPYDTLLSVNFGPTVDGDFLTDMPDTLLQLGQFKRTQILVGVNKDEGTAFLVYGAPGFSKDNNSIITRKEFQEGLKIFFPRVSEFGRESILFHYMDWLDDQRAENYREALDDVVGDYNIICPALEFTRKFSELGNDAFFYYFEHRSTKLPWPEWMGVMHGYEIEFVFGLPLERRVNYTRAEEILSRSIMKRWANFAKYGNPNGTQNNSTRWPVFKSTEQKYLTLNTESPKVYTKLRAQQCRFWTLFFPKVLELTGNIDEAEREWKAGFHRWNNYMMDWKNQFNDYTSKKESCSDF
Chain of Cholinesterase (Homo sapiens, UniProt P06276) (P06276 whole entry): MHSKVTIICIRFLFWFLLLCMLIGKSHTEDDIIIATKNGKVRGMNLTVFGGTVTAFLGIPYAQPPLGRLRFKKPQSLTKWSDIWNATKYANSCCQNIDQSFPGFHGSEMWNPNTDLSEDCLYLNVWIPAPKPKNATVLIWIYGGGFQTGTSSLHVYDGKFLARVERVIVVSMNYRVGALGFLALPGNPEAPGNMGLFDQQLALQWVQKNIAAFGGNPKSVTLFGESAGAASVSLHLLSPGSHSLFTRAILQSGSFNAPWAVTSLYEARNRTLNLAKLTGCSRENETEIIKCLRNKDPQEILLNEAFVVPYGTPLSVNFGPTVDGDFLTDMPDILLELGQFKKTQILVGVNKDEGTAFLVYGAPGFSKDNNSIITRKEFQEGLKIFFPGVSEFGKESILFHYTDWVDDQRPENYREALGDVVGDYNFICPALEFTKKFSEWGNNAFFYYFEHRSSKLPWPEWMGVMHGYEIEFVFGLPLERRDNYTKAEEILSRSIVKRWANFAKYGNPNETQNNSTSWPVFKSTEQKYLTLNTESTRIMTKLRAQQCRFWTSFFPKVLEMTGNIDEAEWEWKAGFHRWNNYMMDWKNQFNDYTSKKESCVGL

Take `Cc1ccc2cc(NC(=O)Cn3c(-c4nonc4N)nc4ccccc43)ccc2n1`: the concentration for half-maximal inhibition (IC50) in [1] turned out to be 17.3 µM; in [3] it was 91.5 µM; in data set [4] it was 35.1 µM. Further, the Activity in [2] is 59.79%; in data set [5] it was 61.49%.

For the compound `Nc1nonc1-c1nc2ccccc2n1CC(=O)Nc1cccc2ccccc12`, the IC50 in [1] was 5.05 µM; in [6], 0.022 µM; in data set [8], 0.044 µM. Also, the Activity in data set [2] is reported as 82.9%; in data set [7], 44.44%; in data set [9], 40.84%; in data set [5], 73.52%.

For `Nc1nonc1-c1nc2ccccc2n1CC(=O)Nc1cccc([N+](=O)[O-])c1`, the outcome in data set [10], in data set [15], in data set [18], in data set [21], in data set [24] and in [28] was Active. Also, the result in [29] was Active. In addition, the Activity result in [11] is “Toxic”; in data set [12], “Non-Toxic”; in [13] it was “Non-Toxic”; in data set [2], 94.23%; in [14] it was “Dose-Dependent Effect”; in data set [16], “Non-Toxic”. The Activity was 82.67% in [20]; 68.67% in data set [22]; 58.34% in data set [25]; 75.46% in data set [26]; “Non-Toxic” in data set [27]; “Non-Toxic” in data set [30]. In [5], the Activity worked out at 87.01%. The half-inhibitory concentration (IC50) stood at 0.025 µM in data set [6] and 0.031 µM in data set [8]. For the same compound, in [17], the Papp at 18 h, 100 ug/ml came out at 12.4 ×10⁻⁶ cm/s. Besides, the CLint scaled at 1 µM in data set [19] was 36.6 mL/min/kg. The half-life at 1 µM in data set [23] worked out at 47.5 min.

For the origin of these results see ChEMBL document CHEMBL5038583, “Highly Potent and Selective Butyrylcholinesterase Inhibitors for Cognitive Improvement and Neuroprotection” (J Med Chem, 2021).
